Test [1] is described as follows: Inhibition of 6-His tagged recombinant c-Myc353-437 gene binding to Max(S) protein assessed as disruption of heterodimer formation by circular dichroism assay. In a few lines: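 Circular dichroism on equimolar c-Myc and Max (1.5 µM each), with helical content read as ellipticity at 222 nm. Compounds were screened at 200 µM (average of three independent trials), then titrated over a concentration range. The fitted Kcomp was multiplied by the independently determined c-Myc–Max dissociation constant to estimate affinity for c-Myc monomer. Triplicate.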
On the technique in general: Circular dichroism is the unequal absorption of left and right circularly polarised light.

The next test concerns HL-60. Description: Cytotoxicity against human HL60 cells by MTS assay. The test is classed as functional, cell-based. In a few lines: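 HL60 cell growth dose-response profiles; IC50 calculated from the profile on day 5 after compound addition.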
(Formazan colour is commonly taken as a measure of viable cells.)

A short description of test [2]: Cytotoxicity against rat c-Myc knockout KO-HMG cells overexpressing HMGA1b by MTS assay. Type of test: cell-based.

pIC50: −log10 of the molar value. The source made the active and inactive calls. The calls are words filed in the database; no cut-off is given here. Where only a bound is given, the exact number is not on record here.

As to `CN(C)c1ccc(/C=C2\SC(=S)NC2=O)cc1`, the result in test [1] was inactive.

As a reminder, the pIC50 is the negative decadic logarithm of the IC50, by convention in mol/L. For `O=C1NC(=S)S/C1=C\c1ccc(Cl)cc1`, in test [1], the pIC50 is 4.39. Take `O=C1NC(=S)S/C1=C\c1ccc(O)c(O)c1`: in test [1], the pIC50 is 4.64. Turning to `Cc1ccc(C)c(OCN2Cc3ccccc3C2C=O)c1` (stereo not drawn), the negative-log IC50 (pIC50) is 4.82 with HL-60 and less than 4.46 in test [2]. `CCCN1C(=O)/C(=C/c2ccc(CC)cc2)SC1=S`: the pIC50 in test [1] is 5.34.

As to `CCc1ccc(/C=C2\SC(=S)NC2=O)cc1`, the pIC50 was 4.31 in test [1] and 4.46 with HL-60. In the case of `O=C1NC(=S)S/C1=C\c1ccc(O)cc1`, the result in test [1] was inactive. Turning to `CCc1ccc(OCC(=O)Nc2ccc(C)cc2Br)cc1`, the results for the pIC50 (in the test with HL-60; in test [2]) were 4.64 and less than 4.26, respectively. `CCCCOC(=O)CCN1C(=O)/C(=C/c2ccc(CC)cc2)SC1=S`: the pIC50 in test [1] was 5.00. In the case of `CC(C)c1ccc(/C=C2\SC(=S)NC2=O)cc1`, the pIC50 in test [1] is 4.42.
